We go through 56 molecules from ChEMBL document CHEMBL1124606, “Benzo- and pyrido-1,4-oxazepin-5-ones and -thiones: synthesis and structure-activity relationships of a new series of H1 antihistamines” (1989).

Assay [1] concerns the target Histamine H1 receptor (Cavia porcellus) (UniProt P31389). In words: Histamine induced lethality, at 30-min pretreatment time of 3 mg/kg i.p. in guinea pigs. The assay is classed as functional, organism-based. Also on record: dose 3 mg/kg. The settings on record: at 3 mg/kg.
In assay [2] the test system is Cavia porcellus. In words: Histamine induced lethality, at 30-min pretreatment time when 30 mg/kg compound was administered intra peritoneally in guinea pigs. It counts as functional.
The subject of assay [3] is Cavia porcellus. In words: Histamine induced lethality, at 60-min pretreatment time when 1 mg/kg compound was administered perorally in guinea pigs. It counts as functional. The settings on record: route oral.
Assay [4] concerns Cavia porcellus. In words: Histamine induced lethality, at 60-min pretreatment time when 0.3 mg/kg compound was administered perorally in guinea pigs. It counts as functional. The settings on record: route oral.
For assay [5], the system named is Cavia porcellus. In words: Histamine induced lethality, at 60-min pretreatment time when 3 mg/kg compound was administered perorally in guinea pigs. The assay is classed as functional. The settings on record: route oral.
The species entered for assay [6] is Cavia porcellus. As to the kind of experiment: Effective dose that protects guinea pigs against histamine induced lethality, at 1 hour pretreatment time. The assay is classed as functional. The essentials: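 Survival at 24 h after challenge was scored as protection. Groups of 5–10 animals per treatment; ED50 was calculated by the Litchfield–Wilcoxon method or by computer probit analysis.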

Assay [7] has as its target Histamine H1 receptor (Cavia porcellus) (UniProt P31389). In words: Histamine induced lethality, at 60-min pretreatment time of 0.1 mg/kg p.o. in guinea pigs. It counts as functional, organism-based. The arrangement: dose 0.1 mg/kg. The settings on record: at 0.1 mg/kg.

Structures are written as SMILES.

Histamine H1 receptor (Cavia porcellus), sequence (P31389 whole entry): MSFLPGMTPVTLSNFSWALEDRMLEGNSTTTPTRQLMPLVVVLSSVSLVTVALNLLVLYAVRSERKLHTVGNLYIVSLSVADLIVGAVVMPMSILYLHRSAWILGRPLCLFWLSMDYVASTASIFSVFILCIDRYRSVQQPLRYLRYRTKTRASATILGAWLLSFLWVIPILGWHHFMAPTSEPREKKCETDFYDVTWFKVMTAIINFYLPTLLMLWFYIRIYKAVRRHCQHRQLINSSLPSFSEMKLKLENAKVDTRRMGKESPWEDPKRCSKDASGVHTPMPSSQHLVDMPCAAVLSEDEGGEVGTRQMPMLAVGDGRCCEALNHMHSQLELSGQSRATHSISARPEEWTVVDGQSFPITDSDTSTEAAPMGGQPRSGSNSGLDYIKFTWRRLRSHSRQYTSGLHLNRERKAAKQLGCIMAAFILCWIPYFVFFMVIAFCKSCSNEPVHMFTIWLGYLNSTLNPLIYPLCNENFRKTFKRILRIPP

For `CN1CCN(CCC2CN(C)C(=S)c3cccnc3O2)CC1` (stereo unspecified), in assay [1], the Survival came to 0%. For the same molecule, the survival at 30 mg/kg in assay [2] came to 100%. For `CN1CC(CCN2CCCCC2)Oc2ncccc2C1=S` (stereo unspecified), the Survival in assay [1] turned out to be 0%. The survival at 30 mg/kg in assay [2] stood at 100%.

On to `CN1CC(CCn2ccnc2)Oc2ncccc2C1=S` (stereo unspecified), for which the Survival in assay [1] was found to be 0%. In addition, the survival at 30 mg/kg in assay [2] came out at 100%.

For `CN(C)CCC1CN(C)C(=O)c2cnc3cc(C(F)(F)F)ccc3c2O1` (stereo unspecified), the Survival in assay [1] is 0%. Moreover, the survival at 30 mg/kg in assay [2] was 100%.

Turning to `CN1CC(CCNC2CC2)Oc2ncccc2C1=S` (stereo unspecified), in assay [2], the survival at 30 mg/kg was 0%. For the molecule `CN(C)CCC1CN(C)C(=S)c2cc(F)ccc2O1` (stereo unspecified), the survival at 1 mg/kg in assay [3] worked out at 20%. Moreover, the survival at 0.3 mg/kg in assay [4] is 0%. In assay [5], the survival at 3 mg/kg worked out at 100%. `CN1CC(CCN2CCC2)Oc2ccc(Cl)cc2C1=S` (stereo unspecified): in assay [6], the ED50 (in general, the dose at which the effect has come halfway, by size or by number of responders) was determined as 0.12 mg/kg. Also, in assay [7], the Survival turned out to be 40%. Moreover, the survival at 0.3 mg/kg in assay [4] is 100%.

As to `CN1CC(CCN2CCCC2)Oc2ncc(Cl)cc2C1=S` (stereo unspecified), in assay [6], the ED50 stood at 0.12 mg/kg. Also, the Survival in assay [7] turned out to be 40%. Further, in assay [4], the survival at 0.3 mg/kg amounted to 100%. `CN(C)CCC1CN(C)C(=S)c2cc([N+](=O)[O-])ccc2O1` (stereo unspecified): the survival at 0.3 mg/kg in assay [4] amounted to 33%. The survival at 3 mg/kg in assay [5] was 67%. For the molecule `CN(C)CCC1CN(C)C(=O)c2ccccc2O1` (stereo unspecified), the survival at 30 mg/kg in assay [2] came to 62%. Consider `CN1CC(CCN2CCOCC2)Oc2ncccc2C1=S` (stereo unspecified), for which the Survival in assay [1] worked out at 0%. Besides, the survival at 30 mg/kg in assay [2] worked out at 100%. Take `CN(CCC1CN(C)C(=S)c2cc(Cl)cnc2O1)Cc1ccccc1` (stereo unspecified): in assay [6], the ED50 is 0.9 mg/kg. In assay [4], the survival at 0.3 mg/kg amounted to 60%. In addition, the survival at 3 mg/kg in assay [5] worked out at 100%. Regarding `CCN1CC(CCN(C)C)N(C)c2ccccc2C1=O` (stereo unspecified), the survival at 30 mg/kg in assay [2] was found to be 0%. With `CN(C)CCC1CN(C)C(=O)c2c(Cl)cncc2O1` (stereo unspecified), in assay [2], the survival at 30 mg/kg was 0%. On to `CCN1CC(CCN(C)C)Oc2ncccc2C1=S` (stereo unspecified), for which the survival at 1 mg/kg in assay [3] amounted to 33%. Also, the survival at 3 mg/kg in assay [5] turned out to be 100%. `CN(C)CC1CN(C)C(=O)c2cccnc2O1` (stereo unspecified): the survival at 30 mg/kg in assay [2] was 0%. On to `CN1CC(CCn2cccn2)Oc2ncccc2C1=S` (stereo unspecified), for which, in assay [2], the survival at 30 mg/kg turned out to be 33%. For `CCN(CC)CCC1CN(C)C(=S)c2cccnc2O1` (stereo unspecified), the survival at 1 mg/kg in assay [3] amounted to 33%. Further, the survival at 3 mg/kg in assay [5] worked out at 67%. The like results for `CN(C)CCC1CN(C)C(=S)c2cc(N)ccc2O1` (stereo unspecified) were, in that order, 0% and 100%.

Turning to `CN1CC(CCNC2CCC2)Oc2ncccc2C1=S` (stereo unspecified), in assay [2], the survival at 30 mg/kg was 0%. Turning to `CN1CC(CCN2CC=CC2)Oc2ncccc2C1=S` (stereo unspecified), the survival at 1 mg/kg in assay [3] was found to be 0%. The survival at 3 mg/kg in assay [5] was found to be 100%.

As for `CN(C)CCCC1CN(C)C(=S)c2cccnc2O1` (stereo unspecified), the Survival in assay [1] was found to be 33%. The survival at 30 mg/kg in assay [2] stood at 100%. For the molecule `CN(C)CCOc1ncccc1C(=S)N(C)C`, in assay [2], the survival at 30 mg/kg is 0%.

As to `CN(C)CCC1CN(C)C(=S)c2ccncc2O1` (stereo unspecified), in assay [3], the survival at 1 mg/kg came to 100%. For the same molecule, in assay [4], the survival at 0.3 mg/kg worked out at 0%. With `CCN(CC)CCC1CN(C)C(=S)c2cc(Cl)cnc2O1` (stereo unspecified), the ED50 in assay [6] was 0.39 mg/kg. Besides, the survival at 0.3 mg/kg in assay [4] came out at 20%. The survival at 3 mg/kg in assay [5] is 100%. With `CN(C)CCC1CN(C)C(=O)c2cccnc2O1` (stereo unspecified), the survival at 1 mg/kg in assay [3] was found to be 20%. For the same molecule, the ED50 in assay [6] was found to be 1.05 mg/kg. Moreover, in assay [5], the survival at 3 mg/kg came out at 100%. With `S=C1c2ccccc2OC(CCN2CCOCC2)CN1Cc1ccccc1` (stereo unspecified), the survival at 30 mg/kg in assay [2] is 0%.

Turning to `CN(C)CCCOc1ncccc1C(=S)N(C)C`, the survival at 30 mg/kg in assay [2] was found to be 0%.

With `CNCCC1CN(C)C(=S)c2cc(Cl)cnc2O1` (stereo unspecified), the survival at 0.3 mg/kg in assay [4] was 0%. In assay [5], the survival at 3 mg/kg came out at 100%. As to `CC(CN(C)C)C1CN(C)C(=O)c2cccnc2O1` (stereo unspecified), the Survival in assay [1] came to 0%. The survival at 30 mg/kg in assay [2] turned out to be 67%. `Cc1nc2c(cc1Cl)C(=S)N(C)CC(CCN1CCC1)O2` (stereo unspecified): in assay [7], the Survival worked out at 67%. For the same molecule, in assay [4], the survival at 0.3 mg/kg came out at 67%. With `CN(C)CCC1CN(C)C(=O)c2cc(Cl)ccc2O1` (stereo unspecified), the survival at 1 mg/kg in assay [3] was 33%. Besides, in assay [4], the survival at 0.3 mg/kg is 0%. Also, the survival at 3 mg/kg in assay [5] stood at 40%. With `CN(CCC1CN(C)C(=S)c2cccnc2O1)Cc1ccccc1` (stereo unspecified), the survival at 1 mg/kg in assay [3] was determined as 0%. The survival at 3 mg/kg in assay [5] amounted to 100%. As to `CN1CC(CCCN)Oc2ncccc2C1=O` (stereo unspecified), the Survival in assay [1] came out at 0%. The survival at 30 mg/kg in assay [2] stood at 100%.

`CC(CC1CN(C)C(=O)c2cccnc2O1)N(C)C` (stereo unspecified): the Survival in assay [1] stood at 0%. For the same molecule, the survival at 30 mg/kg in assay [2] came to 100%. The matching figures for `CC(CN(C)C)C1CN(C)C(=S)c2cccnc2O1` (stereo unspecified): 0% and 100%. With `Cc1nc2c(cc1Cl)C(=S)N(C)CC(CCN(C)C)O2` (stereo unspecified), the Survival in assay [7] amounted to 67%. Besides, the survival at 0.3 mg/kg in assay [4] is 67%.

As to `CN1CC(CC[N+](C)(C)C)Oc2ncccc2C1=S` (stereo unspecified), the Survival in assay [1] stood at 0%. Moreover, the survival at 30 mg/kg in assay [2] is 100%.

Turning to `CN(CCC1CN(C)C(=S)c2cccnc2O1)Cc1ccc(C(C)(C)C)cc1` (stereo unspecified), the survival at 1 mg/kg in assay [3] was determined as 40%. The survival at 0.3 mg/kg in assay [4] was found to be 0%. Besides, the survival at 3 mg/kg in assay [5] worked out at 100%. For the molecule `CN1CC(CCN2CCOCC2)Oc2ccccc2C1=S` (stereo unspecified), the survival at 30 mg/kg in assay [2] turned out to be 50%.

In the case of `CCCCN(CCCC)CCC1CN(C)C(=S)c2cccnc2O1` (stereo unspecified), the Survival in assay [1] amounted to 33%. Also, the survival at 30 mg/kg in assay [2] was determined as 100%.

As to `CN(C)CCC1CNC(=O)c2cccnc2O1` (stereo unspecified), in assay [3], the survival at 1 mg/kg stood at 0%. In addition, the survival at 3 mg/kg in assay [5] is 67%. `CN(C)CCC1CN(C)C(=O)c2c(cncc2N(C)C)O1` (stereo unspecified): in assay [2], the survival at 30 mg/kg was found to be 0%. Still for that read-out and setting: the same measure for `CN1CC(CCN(Cc2ccccc2)Cc2ccccc2)Oc2ncccc2C1=S` (stereo unspecified): 0%. On to `CN(C)CCC1CN=C(S)c2cccnc2O1` (stereo unspecified), for which the survival at 1 mg/kg in assay [3] is 33%. Besides, the survival at 0.3 mg/kg in assay [4] is 0%. Also, the survival at 3 mg/kg in assay [5] turned out to be 100%. Take `CN(C)CCC1CN(Cc2ccccc2)C(=S)c2cccnc2O1` (stereo unspecified): the survival at 1 mg/kg in assay [3] was 0%. Further, the survival at 3 mg/kg in assay [5] stood at 100%.

For the molecule `CN(C)CCC1CN(C)C(=S)c2cc(-c3ccccc3)cnc2O1` (stereo unspecified), in assay [3], the survival at 1 mg/kg was determined as 100%. Besides, in assay [4], the survival at 0.3 mg/kg was 0%. Besides, in assay [5], the survival at 3 mg/kg was determined as 100%. `COc1ccc(CN(C)CCC2CN(C)C(=S)c3cccnc3O2)cc1` (stereo unspecified): the survival at 1 mg/kg in assay [3] turned out to be 0%. In addition, the survival at 3 mg/kg in assay [5] is 67%. On to `CN(C)CCCC1CN(C)C(=O)c2cccnc2O1` (stereo unspecified), for which the Survival in assay [1] worked out at 0%. Also, the survival at 30 mg/kg in assay [2] is 100%. Regarding `CN(CCC1CN(C)C(=S)c2cc(Br)cnc2O1)Cc1ccccc1` (stereo unspecified), in assay [3], the survival at 1 mg/kg was 0%. Further, the survival at 3 mg/kg in assay [5] was found to be 100%. Regarding `CN(C)CC1CN(C)C(=S)c2cccnc2O1` (stereo unspecified), the survival at 30 mg/kg in assay [2] is 0%. Turning to `CN1CC(CCCN)Oc2ncccc2C1=S` (stereo unspecified), the survival at 30 mg/kg in assay [2] was found to be 67%.

Consider `CN(C)CCC1(C)CN(C)C(=O)c2cccnc2O1` (stereo unspecified), for which the ED50 in assay [6] came to 0.45 mg/kg. Moreover, in assay [4], the survival at 0.3 mg/kg came out at 67%. In addition, the survival at 3 mg/kg in assay [5] worked out at 67%. Regarding `CC(=O)Nc1ccc2c(c1)C(=S)N(C)CC(CCN(C)C)O2` (stereo unspecified), the survival at 0.3 mg/kg in assay [4] stood at 0%. In assay [5], the survival at 3 mg/kg came to 100%. As to `CN(C)CCC1CN(C)C(=O)c2cnc3ccccc3c2O1` (stereo unspecified), the survival at 30 mg/kg in assay [2] was found to be 33%. Consider `O=C1c2ccccc2OC(CCN2CCOCC2)CN1Cc1ccccc1` (stereo unspecified), for which, in assay [2], the survival at 30 mg/kg came out at 0%.
